From ChEMBL document CHEMBL4368876, “Synthesis of d-(+)-camphor-based N-acylhydrazones and their antiviral activity” (Medchemcomm, 2018)

What was measured:
[1] = Cytotoxicity against MDCK cells assessed as reduction in cell viability after 48 hrs by MTT assay; type: cell-based, Canis lupus familiaris; details: dog
How it was run: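 MDCK cells were exposed to three-fold dilutions of compound in MEM (top 300–400 μg mL-1) for 48 h at 36 °C in 5% CO2, then washed twice with PBS. MTT ([…] in PBS) was added for 1 h and formazan was dissolved in DMSO. OD was read at 535 nm. Triplicate wells per concentration; CC50 was taken from OD versus concentration.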

[2] = test system: Vaccinia virus; experiment: Antiviral activity against Vaccinia virus Copenhagen infected in African green monkey Vero cells assessed as inhibition of viral replication after 4 days by neural red dye-based spectrophotometric method; type: functional, organism-based, Orthopoxvirus vaccinia
[3] = Cytotoxicity against African green monkey Vero cells assessed as reduction in cell viability after 4 days by neural red dye-based spectrophotometric method; details: chlorocebus sabaeus
How it was run: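 Vero cell monolayers in DMEM with 2% fetal serum were given serial dilutions of compound, with no virus added. After 4 days the cells were stained with neutral red for 2 h, unbound dye was washed out and the cells were lysed. OD was read at 490 nm. CC50 in μM was derived from the OD data; three independent experiments, mean ± 95% confidence interval.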

[4] = test system: Influenza A virus; experiment: Antiviral activity against Influenza A virus (A/Puerto Rico/8/34(H1N1)) infected in MDCK cells assessed as reduction in virus titer pretreated with cells for 1 hr followed by viral infection for 1 hr and subsequent unbound virion washout measured after 24 to 48 hrs by hemagglutination test; type: functional, organism-based, A/Puerto Rico/8/1934(H1N1)
How it was run: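 MDCK cells pre-incubated 1 h at 36 °C with compound in MEM containing 1 μg mL−1 trypsin, then infected with A/Puerto Rico/8/34 (H1N1), moi 0.01, for 1 h. Unbound virus washed off, then 24 h at 36 °C, 5% CO2. Supernatant titre read by hemagglutination after 48 h passage in MDCK, as % of untreated control. Triplicate wells; IC50 calculated.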

[5] = test system: Orthopoxvirus; experiment: Antiviral activity against Orthopoxvirus assessed as reduction in viral replication; type: functional, organism-based
[6] = Selectivity index, ratio of CC50 for MDCK cells to IC50 for Influenza A virus (A/Puerto Rico/8/34(H1N1)) infected in MDCK cells; type: toxicity, cell-based; details: dog, read-out: Ratio CC50/IC50
[7] = Selectivity index, ratio of CC50 for African green monkey Vero cells to IC50 for Vaccinia virus Copenhagen infected in African green monkey Vero cells; type: toxicity; details: read-out: Ratio CC50/IC50
[8] = Orthopoxvirus vaccinia, Copenhagen, Vero, 96 h, read-out: IC50
[9] = Influenza A virus, A/Puerto Rico/8/1934(H1N1), MDCK, read-out: IC50

SMILES	CC50 at 48 h [1]	IC50 ([2]; vero)	CC50 at 96 h [3]	IC50 [4]	IC50 [5]	IC50 [2, 8]	selectivity ratio [6]	selectivity ratio [7]	IC50 [4, 9]
CC1(C)[C@@H]2CC[C@@]1(C)/C(=N/NC(=O)c1cccs1)C2	1030 µM	Not Active	362 µM	Not Active	–	–	–	–	–
CC(=O)N/N=C1\C[C@H]2CC[C@]1(C)C2(C)C	–	Not Active	> 250 µM	–	–	–	–	–	–
CC1CCN(CC(=O)N[C@@H]2C[C@H]3CC[C@]2(C)C3(C)C)CC1	–	–	–	–	2.5 µM	–	–	–	–
CC1(C)[C@@H]2CC[C@@]1(C)/C(=N/NC(=O)c1ccc(Br)cc1)C2	> 822 µM	–	288 µM	–	–	11.1 µM	4	26	219 µM
CC1(C)[C@@H]2CC[C@@]1(C)/C(=N/NC(=O)c1ccccc1)C2	> 1050 µM	–	1430 µM	–	–	5.1 µM	5	280	201 µM
CC1(C)[C@@H]2CC[C@@]1(C)/C(=N/NC(=O)C(F)(F)F)C2	> 1080 µM	Not Active	> 250 µM	Not Active	–	–	–	–	–
CC1(C)[C@@H]2CC[C@@]1(C)[C@H](OC(=O)CCN1CCOCC1)C2	–	–	–	–	3.5 µM	–	–	–	–
CC1(C)[C@@H]2CC[C@@]1(C)/C(=N/NC(=O)c1ccco1)C2	1090 µM	–	285 µM	–	–	38.7 µM	3	7	325 µM
CCCC(=O)N/N=C1\C[C@H]2CC[C@]1(C)C2(C)C	> 1190 µM	–	854 µM	–	–	69.8 µM	2	12	794 µM
CC12C=CC3(O1)C(C(=O)N1c4ccccc4SC13)C2C(=O)N/N=C1\C[C@H]2CC[C@]1(C)C2(C)C (mixture of isomers)	123 µM	Not Active	67.2 µM	–	–	–	3	–	36 µM
CCN1CC23C=CC(O2)C(C(=O)N/N=C2\C[C@H]4CC[C@]2(C)C4(C)C)C3C1=O (mixture of isomers)	775 µM	Not Active	> 250 µM	Not Active	–	–	–	–	–
CC12C=CC3(CN(Cc4ccccc4)C(=O)C3C1C(=O)N/N=C1\C[C@H]3CC[C@]1(C)C3(C)C)O2 (mixture of isomers)	227 µM	Not Active	> 250 µM	–	–	–	3	–	> 72 µM
CC12C=CC3(O1)C(C(=O)N1CCCOC13)C2C(=O)N/N=C1\C[C@H]2CC[C@]1(C)C2(C)C (mixture of isomers)	> 721 µM	Not Active	> 250 µM	–	–	–	2	–	481 µM
COCCN1CC23C=CC(O2)C(C(=O)N/N=C2\C[C@H]4CC[C@]2(C)C4(C)C)C3C1=O (mixture of isomers)	719 µM	Not Active	> 250 µM	Not Active	–	–	–	–	–
CC12C=CC3(CN(c4ccccc4)C(=O)C3C1C(=O)N/N=C1\C[C@H]3CC[C@]1(C)C3(C)C)O2 (mixture of isomers)	277 µM	–	600 µM	–	–	6.2 µM	12	97	22 µM
CC12C=CC3(O1)C(C(=O)N1CCSC13)C2C(=O)N/N=C1\C[C@H]2CC[C@]1(C)C2(C)C (mixture of isomers)	–	Not Active	> 250 µM	–	–	–	–	–	–
NC12CC3CC(CC(C3)C1)C2 [AMANTADINE]	–	–	–	–	–	–	4	–	64 µM
Nc1ccn(C[C@@H](CO)OCP(=O)(O)O)c(=O)n1 [CIDOFOVIR]	–	–	–	–	–	–	–	12	–
NC(=O)c1ncn([C@@H]2O[C@H](CO)[C@@H](O)[C@H]2O)n1 [RIBAVIRIN]	> 2130 µM	–	–	–	–	–	71	–	30 µM
CC(N)C12CC3CC(CC(C3)C1)C2 (stereo not given) [RIMANTADINE]	–	–	–	–	–	–	5	–	67 µM
